Results: publication PMC3600088 (Journal of medicinal chemistry, 2013)
“Also recorded” adds a separate entry of the source. Like-named read-outs stand apart in the source and are kept apart here.

Tests used:
[1] = biological target: T1, CMG2 (Homo sapiens, UniProt P58335, C175A/R40C); assay: CMG2-Protective antigen; format: binding; conditions: for inhibitory activity in CMG2 FRET assay: concentrations up to 300 μM
T1 sequence (P58335 40-217 R40C/C175A): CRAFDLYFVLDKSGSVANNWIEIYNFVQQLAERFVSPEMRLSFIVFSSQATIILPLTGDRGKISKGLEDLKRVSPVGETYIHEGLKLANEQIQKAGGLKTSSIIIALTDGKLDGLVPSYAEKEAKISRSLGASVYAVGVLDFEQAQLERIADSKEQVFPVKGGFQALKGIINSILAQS

[2] = test system: human dermal microvascular endothelial cells (HMVEC-d); assay: Endothelial cell migration assay; format: cell-based; conditions: ex vivo endothelial cell migration assay
In short: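 HMVEC-d kept in EGM-2 and used before passage 7, resuspended in EBM with 0.1% BSA. 20,000 cells were placed on fibronectin-coated 8.0 μm-pore polycarbonate transwell inserts over full-serum (5%) medium with or without test compound, and left to migrate 4 h. Top-side cells were removed, membranes fixed and Diff-Quick stained, and 4 10X fields counted. Counts were normalized to no-treatment control, with IC50 from a binding-isotherm fit. Two experiments, n=3 each.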

[3] = test system: HMVEC-d cells; assay: Endothelial cell proliferation assay; format: cell-based, human; conditions: at doses that inhibited migration, 24 and 72 hours
[4] = test system: bFGF-driven angiogenesis; assay: Mouse corneal micropocket assay; format: in vivo, C57BL/6J mice; conditions: mice
In short: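 Pellets with 80 ng bFGF were implanted in C57BL/6J corneas, five mice per group. Test compound was given daily by oral gavage at 20 mg/kg in 5% ethanol, or IP at 10 mg/kg/day in 2.5% DMSO, 5% Cremophor EL, 5% Tween-80, 7.5% N-methyl-2-pyrrolidone, 0.9% NaCl. Controls received vehicle. Dosing began at implantation, and vascular area was measured by slit lamp on postoperative day 5 (~10 eyes/group, t-test).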

[5] = cited from earlier work
[6] = IP and orally at doses up to 30 mg/kg/day; cited from earlier work
[7] = test system: angiogenesis; conditions: cited from earlier work
[8] = test system: DNA polymerases; conditions: certain DNA polymerases; cited from earlier work
[9] = biological target: H+, K+, ATPase; conditions: cited from earlier work
[10] = test system: Caco-2 monolayers; conditions: cited from earlier work
[11] = cited from earlier work; remark: listed apart in the source
[12] = test system: angiogenesis; conditions: therapeutic concentrations; cited from earlier work

## O=C(OC[C@H]1O[C@@H](OC(=O)c2cc(O)c(O)c(O)c2)[C@H](OC(=O)c2cc(O)c(O)c(O)c2)[C@@H](OC(=O)c2cc(O)c(O)c(O)c2)[C@@H]1OC(=O)c1cc(O)c(O)c(O)c1)c1cc(O)c(O)c(O)c1 [PGG, 1,2,3,4,6-penta-O-galloyl-β-D-glucopyranose]
[1]; fractions of the "tannic acid" sample
  activity of HPLC fractions in the FRET assay: active
[1]; in vitro FRET binding assay
  IC50 (in words): submicromolar
[2]
  IC50 of endothelial cell migration (in words): submicromolar
[3]
  cytotoxic or cytostatic effects: no cytotoxic or cytostatic effects
[4]; 10 mg/kg IP, 80 ng bFGF pellet
  inhibition of bFGF-driven angiogenesis: significantly inhibited
[4]; 20 mg/kg/day by oral gavage, 80 ng bFGF pellet, day 5
  inhibition of bFGF-driven angiogenesis (vessel area): significantly inhibited; also recorded: statistically significant
[4]; 10 mg/kg IP or 20 mg/kg/day oral
  signs of toxicity (weight loss, hunched posture, behavioral abnormalities): no obvious signs of toxicity
[5]; intraperitoneal administration
  plasma concentrations: single-digit micromolar
[5]; oral administration
  plasma concentrations: submicromolar
[5]; oral dose of 80 mg/kg, experimental animals
  circulating concentrations: < 1 µM
[6]
  ill effects: without ill effects
[7]
  dose at which antiangiogenic activity has been evoked: 4 mg/kg
[8]
  IC50 (in words): submicromolar
[9]
  IC50 (in words): submicromolar
[10]
  nature of transport: saturable

## COC(=O)c1cc(O)c(O)c(O)c1 [Methyl Gallate]
[1]
  inhibitory activity in CMG2 FRET assay: None of these compounds exhibited any inhibitory activity

## O=C(OC[C@H]1O[C@@H](OC(=O)c2cc(O)c(O)c(OC(=O)c3cc(O)c(O)c(O)c3)c2)[C@H](OC(=O)c2cc(O)c(O)c(OC(=O)c3cc(O)c(O)c(O)c3)c2)[C@@H](OC(=O)c2cc(O)c(O)c(OC(=O)c3cc(O)c(O)c(O)c3)c2)[C@@H]1OC(=O)c1cc(O)c(O)c(OC(=O)c2cc(O)c(O)c(O)c2)c1)c1cc(O)c(O)c(OC(=O)c2cc(O)c(O)c(O)c2)c1 [Tannic acid]
[11]
  toxicity upon administration in mice: toxic effects

## COc1ccc2[nH]c([S+]([O-])Cc3ncc(C)c(OC)c3C)nc2c1 (centres unmarked) [omeprazole]
[12]
  inhibition of angiogenesis: fails to inhibit angiogenesis

## Protocatechillic acid
[1]
  IC50: > 300 µM

## CCCOC(=O)c1cc(O)c(O)c(O)c1 [Propyl Gallate]
[1]
  inhibitory activity in CMG2 FRET assay: None of these compounds exhibited any inhibitory activity
